Source: publication PMC3158820 (ACS chemical biology, 2011)
“Also recorded” adds a separate entry of the source.

What was measured:
human Lon [1] = biological target: T1, human Lon (Homo sapiens, UniProt P36776); experiment: Inhibition of α-casein degradation by hLon; format: biochemical; conditions: 10 µM DBN93, 10 µM casein, 1 µM hLon, 5 mM ATP, SDS-PAGE
T1 sequence (P36776 68-959): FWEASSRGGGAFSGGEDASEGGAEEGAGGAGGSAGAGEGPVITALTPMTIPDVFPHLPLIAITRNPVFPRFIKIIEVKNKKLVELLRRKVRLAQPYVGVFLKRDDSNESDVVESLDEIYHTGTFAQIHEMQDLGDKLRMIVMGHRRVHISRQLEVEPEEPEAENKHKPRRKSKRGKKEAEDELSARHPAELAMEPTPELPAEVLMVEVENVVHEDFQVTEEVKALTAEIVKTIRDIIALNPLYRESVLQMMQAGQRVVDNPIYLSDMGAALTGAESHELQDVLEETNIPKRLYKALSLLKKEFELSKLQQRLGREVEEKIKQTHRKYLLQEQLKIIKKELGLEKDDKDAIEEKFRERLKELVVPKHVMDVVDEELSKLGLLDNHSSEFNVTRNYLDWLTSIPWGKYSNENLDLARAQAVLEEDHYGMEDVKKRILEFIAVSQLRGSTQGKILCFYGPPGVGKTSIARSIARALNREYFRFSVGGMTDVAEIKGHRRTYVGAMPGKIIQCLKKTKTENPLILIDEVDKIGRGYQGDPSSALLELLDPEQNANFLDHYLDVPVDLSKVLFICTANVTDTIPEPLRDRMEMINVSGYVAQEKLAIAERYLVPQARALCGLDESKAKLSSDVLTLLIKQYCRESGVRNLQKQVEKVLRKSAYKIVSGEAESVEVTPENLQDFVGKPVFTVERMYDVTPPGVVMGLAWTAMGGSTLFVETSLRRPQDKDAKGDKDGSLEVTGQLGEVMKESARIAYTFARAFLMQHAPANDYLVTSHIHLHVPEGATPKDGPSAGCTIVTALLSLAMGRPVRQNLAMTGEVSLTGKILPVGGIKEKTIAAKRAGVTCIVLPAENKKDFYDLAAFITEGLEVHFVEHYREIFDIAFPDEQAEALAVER
In short: (§1)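 Digests in 50 mM Tris pH 8.1, 15 mM Mg(OAc)₂, 5 mM DTT were run at 37 °C ±inhibitor. Aliquots were quenched with SDS loading dye at time points from 0 to 90 min, run on 12.5% SDS-PAGE and stained with Coomassie Blue.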

human ClpXP [2] = experiment: Steady state peptidase activity assay; format: biochemical
human Lon [3] = biological target: T1, human Lon; experiment: Time-dependent inhibition of human Lon peptidase activity; format: biochemical
human ClpXP [4] = experiment: Inhibition of α-casein degradation by hClpXP; format: biochemical; conditions: 10 µM DBN93, 10 µM casein, 2 µM ClpX and 2 µM ClpP, 5 mM ATP, SDS-PAGE
In short: as §1

[5] = tested on: HeLa mitochondrial lysate immunodepleted of Lon; experiment: FRETN 89–98 cleavage in Lon-immunodepleted HeLa mitochondrial lysate; format: biochemical, human; conditions: 10 µM DBN93, 100 µM FRETN 89–98, 1 mM ATP; at least three trials
In short: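 Affinity-purified anti-hLon was incubated overnight at 4 °C with HeLa mitochondria in 25 mM Tris pH 7.5, 100 mM NaCl, 0.1% Tween 20. Protein A agarose was pelleted, and the supernatant was desalted into 50 mM KPi pH 7, 20% glycerol, 0.1% Tween 20, then Bradford-quantified. Emission at 420 nm (ex 320 nm) was read for 1 hr.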

S. Typhimurium Lon = conditions: cited from earlier work
human 20S proteasome = experiment: Steady state peptidase activity assay; format: biochemical; conditions: 2 µM DBN93, 200 nM human 20S proteasome, 100 µM FRETN 89–98, 500 µM ATP
In short: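 Run in 50 mM HEPES pH 8.0, 5 mM Mg(OAc)₂, 2 mM DTT at 37 °C, with reactions started by adding 20S proteasome. Cleavage was read as fluorescence emission at 420 nm (ex 320 nm). Rate was taken from the slope of the linear phase of the time course.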

[6] = tested on: Lon in isolated rat liver mitochondria; experiment: In organello degradation of 35S-labeled StAR in isolated mitochondria; format: cell-based
In short: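 ³⁵S-Met StAR precursor was made by in vitro transcription and reticulocyte-lysate translation, then imported for 30 min at 30 °C into rat liver mitochondria (600 µg) in HSB buffer with ATP, GTP, NADH and creatine kinase system. Non-imported protein was removed with trypsin on ice, then trypsin inhibitor. Pellets were chased at 30 °C ±inhibitor, TCA-precipitated, run on 12% SDS-PAGE with autoradiography, and bands quantified. Mean of 3 independent experiments, SEM, Student's t-test.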

[7] = S. Typhimurium Lon, error s.e.m.

## dansyl-YRGIT-Abu-B(OH)2 [DBN93]
Human Lon [1]
  inhibition of α-casein degradation by hLon: inhibited α-casein degradation by hLon
Human ClpXP [2]; general statement
  inhibition of hClpXP: does not inhibit this protease; also recorded: not inhibited
Human ClpXP [2]; up to 4 µM DBN93 (1 and 4 µM, Figure 5a)
  effect on cleavage of FRETN 89–98 by hClpXP: not affected
Human Lon [3]; Figure 3, panel a
  time dependence of inhibition of hLon peptidase activity: inhibited by DBN93 in a time-dependent manner
Human Lon [3]; overall inhibitor potency
  Ki* of hLon vs Ki* of bacterial Lon: comparable to the Ki* determined previously for bacterial Lon
Human ClpXP [4]
  inhibition of α-casein degradation by hClpXP: not by hClpXP
[5]
  effect on peptide cleavage in Lon-immunodepleted mitochondria: no decrease in peptide cleavage
S. Typhimurium Lon; 4 µM DBN93 (condition of the hClpXP test)
  inhibition of Lon: completely inhibited
S. Typhimurium Lon; [7]
  k3: 1.0 ± 0.3 × 10^5 M^−1s^−1
  k4: 0.022 ± 0.007 s⁻¹
  k5: 0.0032 ± 0.0003 s⁻¹
  k6: 0.00028 ± 0.00002 s⁻¹
Human 20S proteasome
  inhibition of 20S proteasome catalyzed cleavage of FRETN 89–98: inhibited the cleavage; also recorded: inhibits
[6]; 10 µM DBN93, 1 or 2 hr chase, rat mitochondria, n=3
  inhibition of StAR degradation in mitochondria: inhibits degradation of StAR
[6]; intact rat mitochondria, 10 µM DBN93, inferred from StAR degradation
  penetration of mitochondrial membranes: can penetrate the mitochondrial membranes
